Measured values pooled from the literature.
Each line is one published result; the experiments were not run side by side.
Medium: plasma

SMILES	host	route	dose	notes	endpoint	result
Nc1ccn([C@@H]2O[C@H](CO)[C@@H](O)C2(F)F)c(=O)n1	male Sprague-Dawley rat	intraperitoneal	5 mg/kg		MRT(0-inf)	0.88 h
C=CC(=O)N1CCC[C@@H](n2nc(-c3ccc(Oc4ccccc4)cc3)c3c(N)ncnc32)C1	male Wistar rat	oral	40 mg/kg		MRT	4.55 h
COc1ccc(-c2coc3cc(O)cc(O)c3c2=O)cc1	rat	intravenous	2 mg/kg		MRT	0.27 h
CC(=O)c1c(C)c2cnc(Nc3ccc(N4CCNCC4)cn3)nc2n(C2CCCC2)c1=O	male Sprague-Dawley rat	intravenous	5 mg/kg		MRT	2.5 h
C[C@H]1[C@@H](O)O[C@@H]2O[C@@]3(C)CC[C@H]4[C@H](C)CC[C@@H]1[C@@]24OO3	male Sprague-Dawley rat	oral	10 mg/kg		MRT(0-inf)	2.97 h
CONC(=O)c1cccc2c1cc(C)n2-c1nc2c(c(NCc3ccccc3)n1)CCCN2	male Sprague-Dawley rat	oral	10 mg/kg	single dose	MRT	1.55 h
Cn1c(=O)c2[nH]cnc2n(C)c1=O	male Sprague-Dawley rat	intravenous	22.5 mg/kg		MRT(0-inf)	3.69 h
COc1nc(-c2cccc(-c3ccccc3)c2C)ccc1CNCCNC(=O)CCCCCCCCCCC(=O)N1CCN(CCNC(=O)c2cc3c(=O)n4cccc(C)c4nc3n(CCc3cccs3)c2=N)CC1	male Sprague-Dawley rat	intravenous	2 mg/kg		MRT(0-t)	4.8 h
CC[C@@H]([C@H](C)O)n1ncn(-c2ccc(N3CCN(c4ccc(OC[C@@H]5CO[C@@](Cn6cncn6)(c6ccc(F)cc6F)C5)cc4)CC3)cc2)c1=O	Sprague-Dawley rat	oral	40 mg/kg		MRT(0-inf)	22.1 h
O=C1CCC(N2Cc3cc(C4CCN(Cc5ccccc5)CC4)ccc3C2=O)C(=O)N1 (centres unmarked)	male Sprague-Dawley rat	oral	3 mg/kg		MRT(0-inf)	3.28 h
C[C@H]1Oc2cc(cnc2N)-c2c(nn(C)c2C#N)CN(C)C(=O)c2ccc(F)cc21	male Sprague-Dawley rat	oral	50 mg/kg	single dose	MRT(0-inf)	25 h
